From ChEMBL document CHEMBL1132919, “Structure-activity studies for a novel series of tricyclic substituted hexahydrobenz[e]isoindole alpha(1A) adrenoceptor antagonists as potential agents for the symptomatic treatment of benign prostatic hyperplasia (BPH)” (J Med Chem, 2000) come the findings set out here.

For experiment [1], the target named is T1, Alpha-1D adrenergic receptor (Rattus norvegicus, UniProt P23944).
T1 sequence (P23944 whole entry): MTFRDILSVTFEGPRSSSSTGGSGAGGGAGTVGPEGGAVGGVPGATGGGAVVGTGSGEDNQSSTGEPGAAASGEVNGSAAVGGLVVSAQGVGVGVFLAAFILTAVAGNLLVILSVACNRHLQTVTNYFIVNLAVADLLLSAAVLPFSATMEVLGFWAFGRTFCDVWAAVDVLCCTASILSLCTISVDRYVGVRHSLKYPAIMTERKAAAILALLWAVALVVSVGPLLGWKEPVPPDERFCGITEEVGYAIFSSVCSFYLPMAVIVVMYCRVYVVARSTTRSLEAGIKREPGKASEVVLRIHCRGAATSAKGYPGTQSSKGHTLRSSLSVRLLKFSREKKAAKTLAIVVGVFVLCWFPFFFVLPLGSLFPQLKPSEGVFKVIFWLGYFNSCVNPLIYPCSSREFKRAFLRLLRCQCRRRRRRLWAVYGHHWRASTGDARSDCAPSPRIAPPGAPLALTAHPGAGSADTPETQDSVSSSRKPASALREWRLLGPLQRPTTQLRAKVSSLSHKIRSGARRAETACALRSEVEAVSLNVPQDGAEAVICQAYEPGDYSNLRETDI
Description: In vitro binding affinity using [3H]prazosin as radioligand against alpha-1D adrenergic receptor expressed in LTK cell. In kind it is cell-based. Put shortly: (§1)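 Membranes from mouse LTK- fibroblasts stably expressing cloned hamster α1B or rat α1D, grown in roller bottles, frozen in liquid N2 and stored at -70 °C. Incubated with [3H]-prazosin ~200 pM, ~0.1 mg protein per tube, in 50 mM Tris-HCl pH 7.4 for 60 min at 25 °C; nonspecific binding defined by 10^-5 M phentolamine (final).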

For experiment [2], the target named is T2, Alpha-1A adrenergic receptor (Rattus norvegicus, UniProt P43140).
T2 sequence (P43140 whole entry): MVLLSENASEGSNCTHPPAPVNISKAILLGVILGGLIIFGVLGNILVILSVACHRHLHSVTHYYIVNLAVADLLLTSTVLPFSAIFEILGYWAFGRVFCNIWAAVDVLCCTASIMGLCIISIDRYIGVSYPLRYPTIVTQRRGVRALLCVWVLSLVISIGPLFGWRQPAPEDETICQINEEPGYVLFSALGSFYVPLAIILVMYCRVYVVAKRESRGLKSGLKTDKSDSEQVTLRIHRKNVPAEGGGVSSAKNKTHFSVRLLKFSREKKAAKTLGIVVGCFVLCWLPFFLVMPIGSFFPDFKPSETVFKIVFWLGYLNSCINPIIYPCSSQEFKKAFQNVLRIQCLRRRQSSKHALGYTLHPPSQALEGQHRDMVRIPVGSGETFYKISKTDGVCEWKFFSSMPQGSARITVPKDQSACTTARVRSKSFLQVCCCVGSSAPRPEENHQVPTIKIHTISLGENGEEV
The experiment can be described thus: In vitro binding affinity using [3H]prazosin as radioligand against alpha-1A adrenergic receptor. Put shortly:
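Binding to pharmacologically defined α1A site in rat submaxillary gland membranes; [3H]-prazosin ~200 pM, nonspecific binding with 10^-5 M phentolamine (final); ~0.1 mg protein per tube in 50 mM Tris-HCl pH 7.4, 60 min at 25 °C.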

In experiment [3] the target is T3, Alpha-1B adrenergic receptor (Mesocricetus auratus, UniProt P18841).
T3 sequence (P18841 whole entry): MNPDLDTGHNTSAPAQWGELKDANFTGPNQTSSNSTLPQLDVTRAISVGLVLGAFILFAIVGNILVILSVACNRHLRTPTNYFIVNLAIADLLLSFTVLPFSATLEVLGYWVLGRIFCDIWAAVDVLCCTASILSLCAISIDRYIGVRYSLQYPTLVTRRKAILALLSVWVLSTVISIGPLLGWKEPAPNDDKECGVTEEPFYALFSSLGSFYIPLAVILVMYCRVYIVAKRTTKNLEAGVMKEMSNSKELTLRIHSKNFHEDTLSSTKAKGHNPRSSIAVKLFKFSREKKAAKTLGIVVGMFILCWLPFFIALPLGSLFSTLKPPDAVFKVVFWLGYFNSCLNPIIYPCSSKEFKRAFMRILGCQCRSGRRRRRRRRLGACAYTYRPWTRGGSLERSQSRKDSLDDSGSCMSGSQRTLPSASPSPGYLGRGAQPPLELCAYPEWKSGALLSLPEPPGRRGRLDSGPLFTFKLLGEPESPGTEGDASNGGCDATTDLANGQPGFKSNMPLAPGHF
Description: In vitro binding affinity using [3H]prazosin as radioligand against alpha-1B adrenergic receptor expressed in LTK cell. The experiment is classed as cell-based. Put shortly:
as §1

The species named for experiment [4] is Cricetulus griseus. Description: Ratio between Ki(alpha-1b)/Ki(alpha1A).

Consider `COC(=O)c1ccc2sc3c(=O)n(CCN4C[C@@H]5CCc6c(OC)cccc6[C@@H]5C4)c(=O)[nH]c3c2c1`, for which the Ki in experiment [1] was 2.84 nM; in experiment [2], 4.75 nM; in experiment [3] it was 14.3 nM. In addition, the Selectivity ratio in experiment [4] stood at 3.01.

Consider `COc1cccc2c1CC[C@H]1CN(CCn3c(=O)[nH]c4c(sc5cc(C(F)(F)F)ccc54)c3=O)C[C@@H]21`, for which the inhibition constant Ki is 6.84 nM in experiment [1], 9.27 nM in experiment [2] and 23.8 nM in experiment [3]. The Selectivity ratio in experiment [4] is 2.56.

As to `COc1cccc2c1CC[C@H]1CN(CCn3c(=O)[nH]c4c(sc5ccccc54)c3=O)C[C@@H]21` (stereo in doubt; 22), in experiment [4], the Selectivity ratio turned out to be 5.57.

Turning to `COc1cccc2c1CC[C@H]1CN(CCn3c(=O)[nH]c4c(sc5nccnc54)c3=O)C[C@@H]21`, the Ki came out at 2.06 nM in experiment [1], 0.72 nM in experiment [2] and 12.5 nM in experiment [3]. The Selectivity ratio in experiment [4] worked out at 17.3.

`COc1cccc2c1CC[C@H]1CN(CCn3c(=O)[nH]c4c(sc5cc(C#N)ccc54)c3=O)C[C@@H]21`: the Ki in experiment [1] turned out to be 0.74 nM; in experiment [2] it was 0.4 nM; in experiment [3], 6.2 nM. Moreover, in experiment [4], the Selectivity ratio was found to be 15.5.

`COc1cccc2c1CC[C@H]1CN(CCn3c(=O)[nH]c4c(sc5cnccc54)c3=O)C[C@@H]21`: the results for the Ki in experiment [1], in experiment [2] and in experiment [3] were 0.37 nM, 0.53 nM and 3.33 nM, respectively. The Selectivity ratio in experiment [4] was 6.28.

Consider `COc1cccc2c1CCC1CN(CCn3c(=O)[nH]c4c(sc5ccccc54)c3=O)CC21` (stereo in doubt; 18) [listing 1 of 2 here], for which the values for the Ki in experiment [1], in experiment [2] and in experiment [3] were 0.37 nM, 0.64 nM and 2.57 nM, respectively.

For the compound `COc1cccc2c1CCC1CN(CCn3c(=O)[nH]c4c(oc5ccccc54)c3=O)CC21` (cis isomer), the values for the Ki in experiment [1], in experiment [2] and in experiment [3] were 0.68 nM, 2.17 nM and 5.39 nM, respectively. Also, the Selectivity ratio in experiment [4] was 2.48.

Consider `COc1cccc2c1CC[C@H]1CN(CCn3c(=O)[nH]c4c(sc5ccc(C(=O)N(C)C)cc54)c3=O)C[C@@H]21`, for which the inhibitory constant (Ki) turned out to be 0.63 nM in experiment [1], 0.28 nM in experiment [2] and 1.7 nM in experiment [3]. In addition, the Selectivity ratio in experiment [4] stood at 6.07.

As for `COc1cccc2c1CC[C@H]1CN(CCn3c(=O)[nH]c4c(sc5ncc(-c6ccccc6)nc54)c3=O)C[C@@H]21`, the Ki in experiment [1] came to 19.8 nM; in experiment [2], 3.91 nM; in experiment [3] it was 120 nM. The Selectivity ratio in experiment [4] is 30.7.

With `COc1cccc2c1CC[C@H]1CN(CCn3c(=O)[nH]c4c(sc5ccc(C)cc54)c3=O)C[C@@H]21`, the results for the inhibition constant (Ki) in experiment [1], in experiment [2] and in experiment [3] were 1.04 nM, 2.16 nM and 4.26 nM, respectively. Further, the Selectivity ratio in experiment [4] stood at 1.97.

Regarding `COc1cccc2c1CC[C@H]1CN(CCn3c(=O)[nH]c4c(sc5cc(C(N)=O)ccc54)c3=O)C[C@@H]21`, the inhibition constant Ki stood at 0.27 nM in experiment [1], 0.29 nM in experiment [2] and 0.86 nM in experiment [3]. In addition, the Selectivity ratio in experiment [4] was 2.9.

As for `COc1cccc2c1CC[C@H]1CN(CCn3c(=O)[nH]c4c(sc5c(C#N)cccc54)c3=O)C[C@@H]21`, the inhibitory constant (Ki) is 2.08 nM in experiment [1], 6.35 nM in experiment [2] and 26.9 nM in experiment [3]. In experiment [4], the Selectivity ratio came to 4.24.

For the compound `COc1cccc2c1CC[C@H]1CN(CCn3c(=O)[nH]c4c(sc5nc(-c6ccccc6)cnc54)c3=O)C[C@@H]21`, the Ki in experiment [1] came out at 160 nM; in experiment [2] it was 153 nM; in experiment [3], 1850 nM. Moreover, the Selectivity ratio in experiment [4] came out at 12.

`COc1cccc2c1CC[C@H]1CN(CCn3c(=O)[nH]c4c(sc5ccccc54)c3=O)C[C@@H]21` (stereo in doubt; 23): the Selectivity ratio in experiment [4] worked out at 1.55.

`COc1cccc2c1CCC1CN(CCn3c(=O)[nH]c4c(sc5ccccc54)c3=O)CC21` (stereo in doubt; 21) [listing 1 of 2 here]: the Ki amounted to 0.63 nM in experiment [1], 1.08 nM in experiment [2] and 3.43 nM in experiment [3].

Regarding `COc1cccc2c1CC[C@H]1CN(CCn3c(=O)[nH]c4c(sc5cccc(C)c54)c3=O)C[C@@H]21`, the Ki was found to be 0.88 nM in experiment [1], 1.29 nM in experiment [2] and 6.95 nM in experiment [3]. Further, the Selectivity ratio in experiment [4] came to 5.38.

Turning to `COc1cccc2c1CC[C@H]1CN(CCn3c(=O)[nH]c4c(sc5c(OC)ccnc54)c3=O)C[C@@H]21`, the Ki in experiment [1] was 1.41 nM; in experiment [2] it was 0.79 nM; in experiment [3] it was 6.69 nM. Moreover, the Selectivity ratio in experiment [4] was 8.45.

In the case of `COc1cnc2sc3c(=O)n(CCN4C[C@@H]5CCc6c(OC)cccc6[C@@H]5C4)c(=O)[nH]c3c2n1`, the inhibition constant (Ki) stood at 1.1 nM in experiment [1], 0.35 nM in experiment [2] and 3.73 nM in experiment [3]. In addition, the Selectivity ratio in experiment [4] is 10.6.

In the case of `COc1cccc2c1CC[C@H]1CN(CCn3c(=O)[nH]c4c(sc5ccc(C(N)=O)cc54)c3=O)C[C@@H]21`, the figures for the Ki in experiment [1], in experiment [2] and in experiment [3] were 0.51 nM, 0.52 nM and 6.34 nM, respectively. Also, in experiment [4], the Selectivity ratio stood at 12.2.

Take `COc1cccc2c1CC[C@H]1CN(CCn3c(=O)[nH]c4c(sc5c(Cl)cccc54)c3=O)C[C@@H]21`: the inhibitory constant (Ki) was found to be 25 nM in experiment [1], 98.9 nM in experiment [2] and 1220 nM in experiment [3]. Besides, the Selectivity ratio in experiment [4] was found to be 12.3.

Take `COc1cccc2c1CC[C@H]1CN(CCn3c(=O)[nH]c4c(sc5nc(C)cnc54)c3=O)C[C@@H]21`: the Ki in experiment [1] came out at 2.31 nM; in experiment [2], 0.49 nM; in experiment [3], 13.5 nM. In experiment [4], the Selectivity ratio turned out to be 27.5.

Turning to `COc1cccc2c1CC[C@H]1CN(CCn3c(=O)[nH]c4c(sc5ccc([N+](=O)[O-])cc54)c3=O)C[C@@H]21`, the values for the inhibitory constant (Ki) in experiment [1], in experiment [2] and in experiment [3] were 1.31 nM, 1.28 nM and 8.49 nM, respectively. For the same compound, the Selectivity ratio in experiment [4] was 6.64.

As to `COc1cccc2c1CC[C@H]1CN(CCn3c(=O)[nH]c4c(sc5ccc(C#N)cc54)c3=O)C[C@@H]21`, the Ki in experiment [1] is 0.59 nM; in experiment [2] it was 1.64 nM; in experiment [3], 14.3 nM. Moreover, in experiment [4], the Selectivity ratio worked out at 8.7.

Consider `COc1ccc2sc3c(=O)n(CCN4C[C@@H]5CCc6c(OC)cccc6[C@@H]5C4)c(=O)[nH]c3c2n1`, for which the inhibitory constant (Ki) in experiment [1] worked out at 1.1 nM; in experiment [2], 0.66 nM; in experiment [3], 3 nM. Further, the Selectivity ratio in experiment [4] is 4.5.

`COc1cccc2c1CC[C@H]1CN(CCn3c(=O)[nH]c4c(sc5cccc(OC)c54)c3=O)C[C@@H]21`: the values for the Ki in experiment [1], in experiment [2] and in experiment [3] were 1.07 nM, 0.77 nM and 3.1 nM, respectively. For the same compound, the Selectivity ratio in experiment [4] stood at 4.

Take `COc1cccc2c1CC[C@H]1CN(CCn3c(=O)[nH]c4c(sc5cccc(Cl)c54)c3=O)C[C@@H]21`: the values for the inhibition constant Ki in experiment [1], in experiment [2] and in experiment [3] were 1.32 nM, 0.51 nM and 3.15 nM, respectively. For the same compound, the Selectivity ratio in experiment [4] stood at 6.17.

As to `COc1cccc2c1CCC1CN(CCn3c(=O)[nH]c4c(sc5ccccc54)c3=O)CC21` (stereo in doubt; 21) [listing 2 of 2 here], the Selectivity ratio in experiment [4] came to 3.17.

In the case of `COc1cccc2c1CCC1CN(CCn3c(=O)[nH]c4c(sc5ccccc54)c3=O)CC21` (stereo in doubt; 18) [listing 2 of 2 here], the Selectivity ratio in experiment [4] amounted to 4.

As usually defined, the Ki is a dissociation constant, usually derived from enzyme kinetics or from competition with a known ligand. High values mean weaker binding, low ones tighter binding.
